Test results taken from publication PMC11219355 (Heliyon, 2024).

Columns and labels:
[1] = tested on: Cutibacterium acnes (DMST 14916); assay: Antibacterial growth inhibition; format: cell-based; details: C. acnes; antibiotic 500 μg/mL; 37 °C, 18–22 h, OD600
How it was run: (§1)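 Inocula: C. acnes grown anaerobically in Schaedler broth at 37 °C for 72 h and adjusted to OD600 0.1. S. aureus and MRSA single colonies grown in nutrient broth at 37 °C for 18 h and adjusted to OD600 0.001. Suspensions were mixed 1:1 with peptide (1000 μg/mL) or ampicillin/clindamycin (500 μg/mL) solutions. Untreated culture served as 0 % inhibition. Three repeats, mean ± SD.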

[2] = tested on: Staphylococcus aureus (ATCC 25923); assay: Antibacterial growth inhibition; format: cell-based; details: S. aureus; antibiotic 500 μg/mL; 37 °C, 18–22 h, OD600
How it was run: as §1

[3] = tested on: methicillin-resistant Staphylococcus aureus (MRSA) (DMST 20646); assay: Antibacterial growth inhibition; format: cell-based; details: antibiotic 500 μg/mL, 37 °C, 18–22 h, OD600
How it was run: as §1

RAW 264.7 cells = assay: RAW 264.7 cytotoxicity assay; format: cell-based, Murine; details: RAW 264.7, MTT, peptide 1000 μg/mL, 24 h
How it was run: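 Murine macrophages were grown in DMEM plus 10 % heat-inactivated FBS and 1 % antibiotic-antimycotic (37 °C, 5 % CO2) and seeded overnight at 2 × 10⁴ cells/well. Peptide was added at 1000 μg/mL final for 24 h. MTT was added at 0.5 mg/mL final in fresh medium for 30 min. Formazan was dissolved in DMSO and read at OD570. Viability was expressed versus untreated cells. Three repeats, mean ± SD.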

[4] = tested on: C. acnes, S. aureus and MRSA; assay: Antibacterial growth inhibition, stated as one range over the three strains; format: cell-based, Cutibacterium acnes; Staphylococcus aureus; details: peptide 1000 μg/mL
How it was run: as §1

Molecule	growth inhibition [1] [%]	growth inhibition [2] [%]	growth inhibition [3] [%]	reduction in cell viability (RAW 264.7 cells) [%]	relative antibacterial potency among the 8 peptides, in words [4]
CC1(C)S[C@@H]2[C@H](NC(=O)[C@H](N)c3ccccc3)C(=O)N2[C@H]1C(=O)O [ampicillin]	92.92	97.85	100.00		
RKLLEGEE [RE8]				~15	
CCC[C@@H]1C[C@@H](C(=O)N[C@@H]([C@H]2O[C@H](SC)[C@H](O)[C@@H](O)[C@H]2O)[C@H](C)Cl)N(C)C1 [clindamycin]	100.00	96.35	51.86		
IIDVKMLS [IS8]					least potent peptide
